Reference: ChEMBL document CHEMBL2331221, “Potent elastase inhibitors from cyanobacteria: structural basis and mechanisms mediating cytoprotective and anti-inflammatory effects in bronchial epithelial cells” (J Med Chem, 2013)
Activity calls are given as the source filed them. The calls are words filed in the database; no cut-off is given here.

Tests used:
[1] = Inhibition of human pancreatic chymotrypsin assessed as proteolysis using N-succinyl-Ala-Ala-Pro-Phe-p-nitroanilide substrate incubated for 30 mins prior to substrate addition
Homo sapiens = species: Homo sapiens; assay: Inhibition of human pancreatic chymotrypsin assessed as proteolysis using N-succinyl-Ala-Ala-Pro-Phe-p-nitroanilide substrate incubated at 10 uM for 30 mins prior to substrate addition; design: scale not given: the % may be the effect or the level left
Method in brief: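 Pancreatic chymotrypsin, bovine at 100 μg/mL or human at 50 μg/mL; reaction buffer, enzyme and inhibitor (DMSO) incubated 30 min at room temperature, then substrate added (bovine: N-succinyl-Gly-Gly-Phe-pNA; human: N-succinyl-Ala-Ala-Pro-Phe-pNA). Absorbance read at 405 nm; activity from reaction slope relative to solvent control.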

[2] = Antiproteolytic activity against elastase (unknown origin); design: species or system Homo sapiens
Method in brief: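 Inhibitor in DMSO pre-incubated with elastase in Tris-HCl pH 8.0 for 15 min at room temperature. Reaction started with N-succinyl-Ala-Ala-Ala-p-nitroanilide (2 mM in the added substrate solution). Absorbance at 405 nm read every 30 s. Activity is the initial slope of each progress curve, as percent of the uninhibited reaction.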

[3] = target: T1, Neutrophil elastase (Homo sapiens) (UniProt P08246); conditions: BEAS2B, 100 uM
T1 sequence (whole entry): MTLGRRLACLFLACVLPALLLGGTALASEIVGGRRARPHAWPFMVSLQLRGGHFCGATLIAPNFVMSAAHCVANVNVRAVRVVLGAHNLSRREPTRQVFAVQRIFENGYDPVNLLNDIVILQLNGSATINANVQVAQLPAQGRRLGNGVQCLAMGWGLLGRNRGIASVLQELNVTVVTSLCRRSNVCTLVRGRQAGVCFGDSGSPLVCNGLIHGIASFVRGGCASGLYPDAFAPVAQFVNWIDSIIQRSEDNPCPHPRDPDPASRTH

[4] = Inhibition of bovine pancreatic chymotrypsin assessed as proteolysis using N-succinyl-Gly-Gly-Phe-p-nitroanilide substrate incubated for 30 mins prior to substrate addition; design: species or system Bos taurus
[5] = target: T1, Neutrophil elastase (Homo sapiens); conditions: BEAS2B, 100 uM; remark: listed apart in the source
[6] = target: T1, Neutrophil elastase (Homo sapiens); conditions: BEAS2B, 100 uM; remark: listed apart in the source
[7] = Inhibition of porcine pancreatic elastase assessed as proteolysis using N-succinyl-Ala-Ala-Ala-p-nitroanilide substrate incubated for 15 mins prior to substrate addition measured every 30 seconds; design: species or system Sus scrofa

SMILES	IC50 [1] [µM]	Activity (Homo sapiens) [%]	further results
C/C=C1\NC(=O)[C@@H](NC(=O)[C@@H](NC(=O)[C@@H](COS(=O)(=O)O)OC)C(C)C)[C@@H](C)OC(=O)[C@H]([C@H](C)CC)NC(=O)[C@H](Cc2ccc(O)cc2)N(C)C(=O)[C@H](Cc2ccccc2)N2C(=O)[C@H](CC[C@H]2O)NC1=O [symplostatin 8]	> 10	69	
C/C=C1\NC(=O)[C@@H](NC(=O)[C@H](CCc2ccc(O)cc2)NC(=O)[C@H](C)NC(=O)[C@H](O)COS(=O)(=O)O)[C@@H](C)OC(=O)[C@H](C(C)C)NC(=O)[C@H](Cc2ccc(O)cc2)N(C)C(=O)[C@H](Cc2ccccc2)N2C(=O)[C@H](CC[C@H]2O)NC1=O [LYNGBYASTATIN 4]	> 10	72.2	
C/C=C1\NC(=O)[C@@H](NC(=O)[C@@H](NC(=O)[C@H](C)NC(C)=O)C(C)C)[C@@H](C)OC(=O)[C@H](C(C)C)NC(=O)[C@H](Cc2ccc(O)cc2)N(C)C(=O)[C@H](Cc2ccccc2)N2C(=O)[C@H](CC[C@H]2O)NC1=O [LYNGBYASTATIN 8]			IC50 [2]: 0.12 µM
C/C=C1\NC(=O)[C@@H](NC(=O)[C@@H](NC(=O)[C@@H](COS(=O)(=O)O)OC)C(C)C)[C@@H](C)OC(=O)[C@H](C(C)C)NC(=O)[C@H](Cc2ccccc2)N(C)C(=O)[C@H](Cc2ccccc2)N2C(=O)[C@H](CC[C@H]2O)NC1=O [symplostatin 6]	> 10	90.6	
CC(C)(C)C(=O)Oc1ccc(S(=O)(=O)Nc2ccccc2C(=O)NCC(=O)O)cc1	> 10	55.1	inhibition [3]: Active; IC50 [4]: 4.08 µM; inhibition [5]: Active; inhibition [6]: Active; IC50 [7]: 2.81 µM
C/C=C1\NC(=O)[C@@H](NC(=O)[C@@H](NC(=O)[C@H](C)NC(=O)CCC)C(C)C)[C@@H](C)OC(=O)[C@H](C(C)C)NC(=O)[C@H](Cc2ccc(O)cc2)N(C)C(=O)[C@H](Cc2ccccc2)N2C(=O)[C@H](CC[C@H]2O)NC1=O [LYNGBYASTATIN 9]			IC50 [2]: 0.12 µM
C/C=C1\NC(=O)[C@@H](NC(=O)[C@@H](NC(=O)[C@@H](COS(=O)(=O)O)OC)C(C)C)[C@@H](C)OC(=O)[C@H](C(C)C)NC(=O)[C@H](Cc2ccc(O)cc2)N(C)C(=O)[C@H](Cc2ccccc2)N2C(=O)[C@H](CC[C@H]2O)NC1=O [symplostatin 9]	> 10	73.9	
C/C=C1\NC(=O)[C@@H](NC(=O)[C@@H](NC(=O)[C@@H](COS(=O)(=O)O)OC)[C@@H](C)CC)[C@@H](C)OC(=O)[C@H]([C@H](C)CC)NC(=O)[C@H](Cc2ccccc2)N(C)C(=O)[C@H](Cc2ccccc2)N2C(=O)[C@H](CC[C@H]2O)NC1=O [symplostatin 7]	> 10	70.7	
C/C=C1\NC(=O)[C@@H](NC(=O)[C@@H](NC(=O)[C@@H](COS(=O)(=O)O)OC)[C@@H](C)CC)[C@@H](C)OC(=O)[C@H]([C@H](C)CC)NC(=O)[C@H](Cc2ccc(O)cc2)N(C)C(=O)[C@H](Cc2ccccc2)N2C(=O)[C@H](CC[C@H]2O)NC1=O [symplostatin 10]	> 10	79.4	
